These results are taken from ChEMBL document CHEMBL1122782, “Bulky amine analogues of ketoprofen: potent antiinflammatory agents” (J Med Chem, 1984).

What all share (assay type): functional
The species named for assay [1] is Rattus norvegicus. In words: Compound was evaluated for highest non-ulcerogenic dose (less than 50% ulcer incidence). The following applies: read-out: ED50. In outline: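 Taken from the 21-day adjuvant arthritis test in male Sprague-Dawley rats dosed orally each day from the day of adjuvant injection. Small intestines and stomachs were examined for ulceration at the end. The value is the highest dose giving less than 50% ulcer incidence.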

Assay [2] relates to Rattus norvegicus. In words: Antiinflammatory efficacy is measured by the percent inhibition of paw volume during the 3 week adjuvant arthritis test at 0.08 mM/kg (24.6 mg). In outline:
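Male Sprague-Dawley rats (200–230 g) were used in groups of eight. Each received 0.1 mL of 0.6% M. butyricum in heavy mineral oil into the plantar tissue of one hind paw. Daily oral gavage in 1% gum tragacanth or corn oil-water emulsion began on the injection day and ran 21 days. Total hind paw volume was measured by mercury displacement, and inhibition was taken versus vehicle-treated adjuvant controls.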

The test system of assay [3] is Rattus norvegicus. In words: The mean increase in paw volume was compared between drug treated groups and placebo to calculate the percent inhibition in rats at 0.08 mmol/kg by carrageenan Edema Assay; 40-49.
The test system of assay [4] is Rattus norvegicus. In words: The percent inhibition was calculated from the average differences in hind paw volume between the adjuvant injected controls and the adjuvant-injected medicated rats at 0.08 mmol/kg; 60-69. The settings on record: Rattus norvegicus.
For assay [5], the system named is Rattus norvegicus. In words: Ulcerogenicity was measured in intestine during the 3 week adjuvant arthritis test, no of animals with ulcers out of 72 animals tested at 0.08 mM/kg (24.6 mg) was reported. The method, boiled down:
(§1)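 In the 21-day adjuvant arthritis model, male Sprague-Dawley rats (200–230 g) received an M. butyricum mineral-oil suspension into one hind paw. They were dosed daily by gavage from the day of injection. At the end of the study the rats were killed, and the small intestines were examined for ulcers. Results are given as the number of ulcerated animals over the number tested.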

For assay [6], the system named is Rattus norvegicus. The assay is described as follows: Ulcerogenicity was measured in intestine during the 3 week adjuvant arthritis test, no of animals with ulcers out of 55 animals tested at 0.50 mM/kg (154 mg) was reported. The method, boiled down: as §1
The subject of assay [7] is Rattus norvegicus. In words: Ulcerogenicity was measured in stomach during the 3 week adjuvant arthritis test, no of animals with ulcers out of 55 animals tested at 0.50 mM/kg (154 mg) was reported. The method, boiled down: (§2)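 Male Sprague-Dawley rats (200–230 g) were injected in the plantar tissue of one hind paw with 0.1 mL of 0.6% M. butyricum suspension in heavy mineral oil. Daily oral gavage began on the day of adjuvant injection and ran for the 21 days, with drug suspended in 1% gum tragacanth or a corn oil-water emulsion. At the end the rats were sacrificed and the small intestine and stomach were examined for ulcers. Results are given as animals with ulcers/animals tested.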

Assay [8] relates to Rattus norvegicus. In words: Ulcerogenicity was measured in stomach during the 3 week adjuvant arthritis test, no of animals with ulcers out of 72 animals tested at 0.08 mM/kg (24.6 mg) was reported. The method, boiled down:
as §2

For assay [9], the system named is Rattus norvegicus. The assay is described as follows: Ulcerogenicity was measured in stomach during the 3 week adjuvant arthritis test, no of animals with ulcers out of 8 animals tested at 0.41 mM/kg (126 mg) was reported. In outline:
as §2

For assay [10], the system named is Rattus norvegicus. The assay is described as follows: Antiinflammatory efficacy is measured by the weight gain in rats during the 3 week adjuvant arthritis test at 0.50 mM/kg (154 mg). In outline: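 Male Sprague-Dawley rats (200–230 g), eight per group, received 0.1 mL of 0.6% M. butyricum in heavy mineral oil (negative controls: mineral oil) into one hind-paw plantar tissue. Daily gavage in 1% gum tragacanth or corn oil-water emulsion began on the injection day, for 21 days. Weight gain is expressed as (treated − adjuvant control)/(negative control − adjuvant control) × 100.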

Assay [11] relates to Rattus norvegicus. The assay is described as follows: Ulcerogenicity was measured in intestine during the 3 week adjuvant arthritis test, no of animals with ulcers out of 8 animals tested at 0.41 mM/kg (126 mg) was reported. The method, boiled down: as §2
Assay [12] concerns Rattus norvegicus. In words: Antiinflammatory efficacy is measured by the weight gain in rats during the 3 week adjuvant arthritis test at 0.08 mM/kg (24.6 mg). The method, boiled down: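 Rats were adjuvant-injected (M. butyricum in mineral oil, one hind paw) or given a mineral-oil placebo. They were dosed by gavage daily for 21 days from the injection day, with vehicle only for both control groups, then weighed at the end. Weight gain % = (treated − adjuvant control)/(negative control − adjuvant control) × 100.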

The test system of assay [13] is Rattus norvegicus. The assay is described as follows: The mean increase in paw volume was compared between drug treated groups and placebo to calculate the percent inhibition in rats at 0.08 mmol/kg by carrageenan Edema Assay; 60-69.
The test system of assay [14] is Rattus norvegicus. The assay is described as follows: The percent inhibition was calculated from the average differences in hind paw volume between the adjuvant injected controls and the adjuvant-injected medicated rats at 0.08 mmol/kg; 70-79.

What is called Inhibition is the share of the control response that was lost under treatment. Broadly, the inhibition in vivo is how much of the control response was suppressed.

Take `CCCCC1C(=O)N(c2ccccc2)N(c2ccccc2)C1=O` [PHENYLBUTAZONE]: in the assay listed under Rattus norvegicus [1], the highest non-ulcerogenic dose came to 40 µmol/kg. In the assay with Rattus norvegicus [2], the Inhibition was 66%. Further, the inhibition in vivo at 80 µmol/kg was 40% with Rattus norvegicus [3] and 60% in the assay with Rattus norvegicus [4]. Moreover, the Ulcerogenic index in the assay on Rattus norvegicus [5] is on record as 11; in the assay with Rattus norvegicus [6], 36; in the assay with Rattus norvegicus [7], 17; with Rattus norvegicus [8] it was 14; in the assay with Rattus norvegicus [9] it was 3; in the assay on Rattus norvegicus [11], 2. Further, the Weight gain with Rattus norvegicus [10] was found to be 41%; with Rattus norvegicus [12], 21%.

For `CC1CN(CC(C)c2cccc(C(=O)c3ccccc3)c2)CC(C)O1` (centres undefined), the inhibition in vivo at 80 µmol/kg with Rattus norvegicus [13] is 60%; in the assay with Rattus norvegicus [14], 70%.
